Measured values from ChEMBL document CHEMBL3769349, “Antiretroviral (HIV-1) activity of azulene derivatives” (Bioorg Med Chem, 2016).
pIC50: −log10 of the molar value. The source made the active and inactive calls.

Experiments:
[1] = Cytotoxicity against human U2OS cells assessed as cell viability at highest non-toxic concentration
[2] = system: Human immunodeficiency virus 1; assay: Antiretroviral activity against HIV-1 based virus like particles infected in U2OS cells assessed as Gluc activity at highest non-toxic concentration; type: functional
[3] = Cytotoxicity against human U2OS cells; type: cell-based
In short: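 Cytotoxicity measured by real-time impedance monitoring (xCELLigence RTCA DP) in U2OS cells kept in IMDM with 10% FBS and Pen/Strep. Compounds tested at several concentrations. Viability compared with 0.5% DMSO vehicle-treated cells. Highest non-toxic concentration defined as the level lowering viability by less than 20%.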

[4] = system: Human immunodeficiency virus 1; assay: Antiretroviral activity against HIV-1 based virus like particles infected in U2OS cells; type: functional, organism-based; conditions: Human immunodeficiency virus 1, U2OS
[5] = Selectivity index, ratio of CC50 for human U2OS cells to IC50 for HIV-1 based virus like particles infected in U2OS cells; type: functional
[6] = Cytotoxicity against human TZM-bl cells; type: cell-based
[7] = Selectivity index, ratio of CC50 for human TZM-bl cells to IC50 for HIV-1 infected in TZM-bl cells; type: functional
[8] = system: Human immunodeficiency virus 1; assay: Antiretroviral activity against HIV-1 infected in TZM-bl cells after 48 hrs by luciferase assay; conditions: Human immunodeficiency virus 1, TZM-bl
[9] = target: Human immunodeficiency virus type 1 reverse transcriptase (Human immunodeficiency virus 1) (UniProt Q72547); assay: Inhibition of recombinant HIV-1 reverse transcriptase at 500 uM using 234 nt long RNA template after 10 mins by liquid scintillation analysis
In short: (§1)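 Cell-free DNA polymerase assay with recombinant HIV-1 reverse transcriptase (1 unit). Nucleotides: dATP/dGTP/dTTP, cold dCTP and [³³P]dCTP. Enzyme and compound preincubated 10 min at room temperature. Synthesis started with annealed 234-nt RNA template/18-nt DNA primer. Filter-bound radioactivity counted by liquid scintillation. DMSO served as negative control.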

[10] = target: Human immunodeficiency virus type 1 reverse transcriptase (Human immunodeficiency virus 1, UniProt Q72547); assay: Inhibition of recombinant HIV-1 reverse transcriptase using 234 nt long RNA template after 10 mins by liquid scintillation analysis; in short: as §1

Row | Compound | viability [1] | Activity [2] | other results
1 | c1ccc(-c2cc(-c3ccccc3)c3cccccc2-3)cc1 | 80% | 124% | 
2 | Clc1cc(-c2ccccc2)c2cccccc1-2 | 88% | 94% | 
3 | N#Cc1cccc(-c2ccc3cccccc2-3)c1 | 80% | 63% | 
4 | Cc1ccnc2c1NC(=O)c1cccnc1N2C1CC1 [NEVIRAPINE] |  | 0.01% | 
5 | CCOC(=O)c1c(O)cc2cccccc1-2 | 89% | 6.4% | CC50 [3]: 344 µM; pIC50 [4]: 5.00; Ratio CC50/IC50 [5]: 34.1; CC50 [6]: 260 µM
6 | Oc1cc2cccccc-2c1 | 80% | 51% | CC50 [3]: 26.8 µM; pIC50 [4]: 5.66; Ratio CC50/IC50 [5]: 12.2; CC50 [6]: 60 µM; Ratio CC50/IC50 [7]: 7; pIC50 [8]: 5.07
7 | CCOC(=O)c1c2cccccc-2c(C(=O)OCC)c1O | 80% | 3.5% | inhibition [9]: Active; CC50 [3]: 72.2 µM; pIC50 [4]: 5.36; Ratio CC50/IC50 [5]: 16.4; CC50 [6]: 65 µM; Ratio CC50/IC50 [7]: 3; pIC50 [10]: 3.98; pIC50 [8]: 4.70
8 | Clc1cc(N2CCOCC2)c2cccccc1-2 | 80% | 98% | 
9 | Cc1cc(S(=O)(=O)[O-])c2c(C)ccc(C(C)C)cc1-2.[Na+] [SODIUM GUALENATE] | 91% | 154% | 
10 | Clc1cc(-c2ccncc2)c2cccccc1-2 | 80% | 36% | 
11 | O=C(O)c1cccc(-c2cc(Cl)c3cccccc2-3)c1 | 92% | 103% | 
12 | Clc1cc(Br)c2cccccc1-2 | 101% | 32% | 
13 | Clc1c2cccccc-2c(Cl)c1-c1cncnc1 | 80% | 141% | 
14 | CCOC(=O)c1ccc(-c2cc(C(=O)OCC)c3cccccc2-3)o1 | 83% | 70% | 
15 | Cc1ccc(C(C)C)cc2c(C)ccc1-2 [GUAIAZULEN] | 106% | 48% | 
16 | Brc1cc(Br)c2cccccc1-2 | 96% | 36% | 
17 | CCOC(=O)c1ccc2cccccc1-2 | 85% | 52% | pIC50 [4]: < 4.12
18 | CCOC(=O)c1ncc(-c2ccc3cccccc2-3)cc1F | 86% | 80% | 
